MrgX1 antag – human MrgX1 receptor antagonism, primary screen; B-score at 10 µM; Q96LB2; MRGX1-HEK293 calcium flux, Fluo-4, BAM8-22 antagonism; active compounds read low; 310,000 compounds, 1.3% hits;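 active = calcium-response B-score plate-corrected more than 3 library SD below zero, starting fluorescence within 5 deviations, no agonist response on first addition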;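 note: peak minus trough fluorescence over baseline after final BAM8-22 challenge near maximal dose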
Target sequence (Q96LB2 whole entry, looked up): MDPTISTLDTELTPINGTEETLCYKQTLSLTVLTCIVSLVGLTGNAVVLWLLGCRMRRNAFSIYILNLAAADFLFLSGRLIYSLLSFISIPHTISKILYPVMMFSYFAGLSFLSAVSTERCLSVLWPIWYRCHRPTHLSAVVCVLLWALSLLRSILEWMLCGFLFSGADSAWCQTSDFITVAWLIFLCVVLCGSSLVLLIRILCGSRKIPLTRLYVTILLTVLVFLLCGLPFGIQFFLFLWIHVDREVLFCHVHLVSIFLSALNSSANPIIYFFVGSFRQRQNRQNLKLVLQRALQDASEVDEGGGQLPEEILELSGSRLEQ
RGS4 inh – inhibitors of human RGS4. 310,000 compounds, 0.45% hits. AID 463165. P49798. B-score at 10 µM. HEK293 M3R/RGS4 inducible, Fluo-4 calcium flux; active compounds read high; triggered by carbachol at its EC20;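 active = B-score, a plate-corrected calcium signal, over three deviations above library mean, with baseline fluorescence within five deviations of library mean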;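 note: RGS4 expression induced by doxycycline in cells with stable M3 receptor; B-score is computed from the integrated fluorescence ratio over baseline after carbachol; higher B-score means a larger calcium signal and so more RGS4 inhibition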
Target sequence (P49798 whole entry, looked up): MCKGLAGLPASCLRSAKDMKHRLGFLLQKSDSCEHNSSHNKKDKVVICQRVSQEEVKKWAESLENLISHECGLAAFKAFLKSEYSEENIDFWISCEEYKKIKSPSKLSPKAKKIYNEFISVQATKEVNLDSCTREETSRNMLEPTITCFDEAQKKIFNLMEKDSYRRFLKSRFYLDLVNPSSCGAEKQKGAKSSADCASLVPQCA
RGS4 act – potentiators or activators of RGS4; HEK293 M3R/inducible RGS4, carbachol calcium flux Fluo4; active compounds read low; B-score at 10 µM; AID 463111; 310,000 compounds, 0.92% hits;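 active = B-score of the integrated calcium signal more than 4 SD below the library mean, with starting fluorescence not abnormally high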;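 note: negative B-score means reduced calcium response which marks RGS4 activation or potentiation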
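Also added: carbachol at ECmax as muscarinic agonist stimulus; Assay system: HEK293 cells with stable M3R and inducible RGS4; Timing: overnight RGS4 induction, 30 min dye load 37 °C, 20 min compound RT; Measured by: Fluo4-AM (2 µM) calcium-flux fluorescence, kinetic read.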
MrgX1 agonist – agonists of human MrgX1 receptor; MrgX1-HEK293 cells, Fluo-4 calcium fluorescence, agonist mode; active compounds read high; 310,000 compounds, 0.44% hits; B-score at 10 µM; AID 588627;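 active = calcium response B-score plate-corrected fluorescence ratio at least 3 library SD, with starting fluorescence B-score inside 5 SD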
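Material: MrgX1-expressing HEK293 cells / Dosing: compound as first of three additions / Incubation: overnight seeding, then 1 h dark dye loading / Signal: Fluo-4 NW calcium fluorescence / Evaluation: B-scored fluorescence response ratio / Benchmarks: positive and negative control wells on each plate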
MrgX1 PAM – allosterically activates human MrgX1 receptor signaling; Q96LB2; 310,000 compounds, 0.63% hits; MrgX1-HEK293, Fluo-4 calcium flux, FDSS; active compounds read high; B-score at 10 µM;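 active = plate-corrected calcium response at least 3 library SD above typical, normal starting fluorescence, not activating the receptor alone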;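 note: compound read alongside a low EC10 to EC30 dose of BAM8-22 agonist; peak minus trough fluorescence over baseline measured at the second addition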
MrgX1 ant reconf – reconfirmed antagonist of human MrgX1 receptor signaling | MrgX1-HEK293, BAM8-22 calcium flux, Fluo-4; active compounds read low | 2,300 compounds, 19% hits | remaining BAM8-22 calcium response % of control (active compounds read low), % at 10 µM | shares compounds with MrgX1 antag;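 active = remaining agonist calcium response no higher than 100% minus 3 SD of agonist-only control wells, with starting fluorescence near control levels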;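 note: agonist BAM8-22 given at a near maximal EC90 to ECmax level; peak minus minimum fluorescence divided by baseline after agonist addition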
HEK293 Ca flux – activity in parental HEK293 cells lacking MrgX1; shares compounds with MrgX1 antag; Fluo-4 calcium fluorescence, FDSS; fluorescence ratio F(max-min)/F0 at 10 µM; 4,000 compounds, 2% hits;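 active = duplicate-averaged calcium fluorescence ratio at least three times the standard deviation of buffer wells, a nonspecific response in parental cells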
HEK293 Ca counter – counter-screen for MrgX1 allosteric activators: effect in parental HEK293 cells; fluorescence ratio F(max-min)/F0 at 10 µM; parental HEK293 calcium flux, Fluo-4 fluorescence ratio; active compounds read high; 4,000 compounds, 0.4% hits; shares compounds with MrgX1 antag;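 active = calcium fluorescence ratio, averaged over duplicates, at least 3 SD of the buffer-well ratio, meaning a nonspecific response in receptor-free cells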;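 note: untransfected parental HEK293 lacking MrgX1 used as counterscreen for MrgX1 allosteric activators; fluorescence change taken during the second addition on a kinetic imager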
HEK293 Ca cntr2 – MrgX1 activator counter-screen hit in parental HEK293 cells | shares compounds with MrgX1 antag | Fluo-4 calcium fluorescence (FDSS); active compounds read high | fluorescence ratio F(max-min)/F0 at 10 µM | 4,000 compounds, 8.7% hits | AID 624115;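 active = calcium fluorescence ratio at least three times the spread of buffer wells, meaning a non-specific response in parental cells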
Large screens that a line does not name were inactive (follow-up assays come after a bar, where shown). Shown are actives, neighbours in structure and some others; about 3.5% of the full set was active somewhere.

Cc1ccc(-c2nnc(COC(=O)c3cccs3)o2)cc1	none
COc1ccc(N2C(=O)C(Cl)=C(NCc3ccccc3)C2=O)cc1	none
c1ccc(-c2nc3ccccc3[nH]2)nc1	none
COc1ccc(OCC(=O)N/N=C(\C)CC(=O)Nc2cccc([N+](=O)[O-])c2)cc1	MrgX1 antag -11.4 | MrgX1 ant reconf inactive | HEK293 Ca flux inactive | HEK293 Ca counter inactive | HEK293 Ca cntr2 inactive
CC(=O)Nc1cc2c(cc1NC(=O)Cn1nc(-c3ccc4c(c3)OCCO4)ccc1=O)OCCO2	none
CC12CCC(C(=O)Nc3ccccc3Cl)(C(Br)C1=O)C2(C)C (stereo unspecified)	none
COCCN1Cc2cccc(C(=O)Nc3ccc(C)cc3)c2C1=O	MrgX1 antag -7.6 | MrgX1 ant reconf 81.0% | HEK293 Ca flux inactive | HEK293 Ca counter inactive | HEK293 Ca cntr2 inactive
CCCOc1ccc(-c2nn(-c3ccccc3)cc2/C=C2\SC(=S)N(C3CCS(=O)(=O)C3)C2=O)cc1 (stereo unspecified)	none
O=C(NCCCCNC(=O)c1cccnc1Cl)c1cccnc1Cl	MrgX1 antag -4.8 | MrgX1 ant reconf inactive | HEK293 Ca flux inactive | HEK293 Ca counter inactive | HEK293 Ca cntr2 inactive
COc1ccc(S(=O)(=O)N(NC2=NS(=O)(=O)c3ccccc32)C(=O)C(C)C)cc1	none
CCOC(=O)C1CCCN(C(=O)CCc2ccccc2)C1 (stereo unspecified)	MrgX1 antag -6.1 | MrgX1 ant reconf inactive | HEK293 Ca flux inactive | HEK293 Ca counter inactive | HEK293 Ca cntr2 inactive
CC(=O)c1cccc(Nc2nc(-c3sc(C)nc3C)cs2)c1	none
Cc1ccc(-n2nc(C)c(C(=O)N3CCN(C(=O)c4ccco4)CC3)c2-n2cccc2)cc1	none
OCCNc1nc(Nc2ccc(Br)cc2)nc2ccccc12	MrgX1 antag -6.9 | MrgX1 ant reconf 73% | HEK293 Ca flux inactive | HEK293 Ca counter inactive | HEK293 Ca cntr2 inactive
CCCC(CCC(=O)NC1CCCCC1)C(=O)O (stereo unspecified)	none
Cc1ccc2[nH]c3c(N4CCN(Cc5ccccc5)CC4)ncnc3c2c1	MrgX1 antag -6.16 | MrgX1 ant reconf 64.6% | HEK293 Ca flux inactive | HEK293 Ca counter inactive | HEK293 Ca cntr2 inactive
O=C(CSC1=NS(=O)(=O)c2cc(Cl)ccc2N1)Nc1ccccc1C(F)(F)F	MrgX1 antag -10 | MrgX1 ant reconf inactive | HEK293 Ca flux inactive | HEK293 Ca counter inactive | HEK293 Ca cntr2 inactive
O=C(c1cc(-c2ccncc2)nc2ccccc12)N1CCN(c2ccccc2O)CC1	none
Cc1ccc(Nc2nc(NCCO)c3ccccc3n2)cc1C	MrgX1 antag -6.1 | MrgX1 ant reconf 78% | HEK293 Ca flux inactive | HEK293 Ca counter inactive | HEK293 Ca cntr2 inactive
CC1(C)C2CCC13CS(=O)(=O)N[C@@H]3C2 (stereo partly specified)	MrgX1 antag -9.4 | MrgX1 ant reconf inactive | HEK293 Ca flux inactive | HEK293 Ca counter inactive | HEK293 Ca cntr2 inactive
O=C(CN1CCN(Cc2ccccc2)CC1)NC(=O)NC1CCCCC1	none
O=C(Nc1cnccc1C(F)(F)F)NC1CCCCC1	none
CCOC(=O)C(C(=O)OCC)c1cc(Br)c2noc3c2c1C(=O)c1ccccc1-3	none
O=S(=O)(c1ccc(F)cc1)N1CCC(N2CCCCCC2)CC1	MrgX1 antag -11 | MrgX1 ant reconf inactive | HEK293 Ca flux inactive | HEK293 Ca counter inactive | HEK293 Ca cntr2 inactive
CN1CCN(c2ccc(Cl)cc2NS(=O)(=O)c2ccccc2Cl)CC1	MrgX1 antag -5.3 | MrgX1 ant reconf 81% | HEK293 Ca flux inactive | HEK293 Ca counter inactive | HEK293 Ca cntr2 inactive
COc1cc(OC)c(OC)cc1NC(=O)CC1COc2ccccc2O1 (stereo unspecified)	none
COc1cc(NC(=O)CC(C)C)ccc1NC(=O)c1ccco1	MrgX1 antag -5.2 | MrgX1 ant reconf inactive | HEK293 Ca flux inactive | HEK293 Ca counter inactive | HEK293 Ca cntr2 inactive
O=C(Nc1nsc(-c2ccccc2)n1)c1cccs1	MrgX1 antag -10.2 | MrgX1 ant reconf inactive | HEK293 Ca flux inactive | HEK293 Ca counter inactive | HEK293 Ca cntr2 inactive
COCC(C)N=C1NN=C(c2c[nH]c3ccccc23)CS1 (stereo unspecified)	none
O=C(NCc1cccs1)c1cc2ccccc2o1	MrgX1 antag -7.53 | MrgX1 ant reconf inactive | HEK293 Ca flux inactive | HEK293 Ca counter inactive | HEK293 Ca cntr2 inactive
O=C(c1cc(COc2ccc(F)cc2Cl)on1)N1CCCCC1c1cccnc1 (stereo unspecified)	none
CCN(CC)C(=O)N1CCC(NC(=O)c2ccccc2)CC1	MrgX1 antag -7.5 | MrgX1 ant reconf inactive | HEK293 Ca flux inactive | HEK293 Ca counter inactive | HEK293 Ca cntr2 inactive
COc1ccc(CNC(=O)OCCN2CCN(Cc3ccccc3)CCC2=O)cc1	MrgX1 antag -4.9 | MrgX1 ant reconf inactive | HEK293 Ca flux inactive | HEK293 Ca counter inactive | HEK293 Ca cntr2 inactive
COc1cc(F)ccc1S(=O)(=O)N1CCN(Cc2ccccc2)CC1	none
CCCCn1c(SCC(=O)NC2CC2)nnc1-c1ccncc1	none
CCCCNc1c(-c2ccc(SC3CCCCC3)cc2)nc2ccccn12	none
O=C(O)CCNc1ccc(NCCC(=O)O)c2c1C(=O)c1ccccc1C2=O	MrgX1 antag -4.7 | MrgX1 ant reconf inactive | HEK293 Ca flux inactive | HEK293 Ca counter inactive | HEK293 Ca cntr2 inactive
Cc1ccc2nc(C(C)O)[nH]c2c1 (stereo unspecified)	MrgX1 antag -7.1 | MrgX1 ant reconf 64% | HEK293 Ca flux inactive | HEK293 Ca counter inactive | HEK293 Ca cntr2 inactive
COc1ccccc1CCC(=O)N(C)C1CCCN(Cc2ccccc2F)C1 (stereo unspecified)	none
C[C@@H]1CC2OC(=O)[C@@]3(C)C(=O)CC[C@@](C)(C23)[C@@]1(O)CCc1ccoc1 (stereo partly specified)	none
CCOC(=O)N1CCN(C(=O)C2COc3ccccc3O2)CC1 (stereo unspecified)	MrgX1 antag -7.82 | MrgX1 ant reconf inactive | HEK293 Ca flux inactive | HEK293 Ca counter inactive | HEK293 Ca cntr2 inactive
O=C1c2cnccc2CN1Cc1ccccc1	MrgX1 antag -5.3 | MrgX1 ant reconf inactive | HEK293 Ca flux inactive | HEK293 Ca counter inactive | HEK293 Ca cntr2 inactive

Screens from PubChem BioAssay.
